According to PMC3313494 (Journal of the American Chemical Society, 2012):
Ends that are not written are not given here.

Assays:
sirtuins = test: Turnover of biotin-NAD as NAD alternate substrate; format: biochemical; conditions: 6-biotin-17-NAD; Supplemental Figure S12
monoamine oxidases = conditions: used in the treatment of clinical depression; cited from earlier work
Sir2Tm = Sir2Tm (Thermotoga maritima, UniProt Q9WYW0); test: HPLC deacetylation assay, Sir2Tm; format: biochemical, bacterial; conditions: pH 8.0, 37°C
Procedure, shortened: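 Enzyme addition at 37°C started the reaction; Sir2Tm was refolded from inclusion bodies, ~90% pure. Aliquots at 0, 5, 10, 20 min were acid-quenched, urea-treated, ultrafiltered and resolved by C18 reverse-phase HPLC; integrated peak areas gave rate constants.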

SIRT1 = target: T1, SIRT1 (Homo sapiens, UniProt Q96EB6); test: HPLC deacetylation assay, SIRT1; format: biochemical; conditions: 0.07 μM (1U) SIRT1, 500 μM NAD, peptide 0–500 μM, pH 8.0, 37°C, 0–20 min, at least duplicate
T1 sequence (Q96EB6 1-747): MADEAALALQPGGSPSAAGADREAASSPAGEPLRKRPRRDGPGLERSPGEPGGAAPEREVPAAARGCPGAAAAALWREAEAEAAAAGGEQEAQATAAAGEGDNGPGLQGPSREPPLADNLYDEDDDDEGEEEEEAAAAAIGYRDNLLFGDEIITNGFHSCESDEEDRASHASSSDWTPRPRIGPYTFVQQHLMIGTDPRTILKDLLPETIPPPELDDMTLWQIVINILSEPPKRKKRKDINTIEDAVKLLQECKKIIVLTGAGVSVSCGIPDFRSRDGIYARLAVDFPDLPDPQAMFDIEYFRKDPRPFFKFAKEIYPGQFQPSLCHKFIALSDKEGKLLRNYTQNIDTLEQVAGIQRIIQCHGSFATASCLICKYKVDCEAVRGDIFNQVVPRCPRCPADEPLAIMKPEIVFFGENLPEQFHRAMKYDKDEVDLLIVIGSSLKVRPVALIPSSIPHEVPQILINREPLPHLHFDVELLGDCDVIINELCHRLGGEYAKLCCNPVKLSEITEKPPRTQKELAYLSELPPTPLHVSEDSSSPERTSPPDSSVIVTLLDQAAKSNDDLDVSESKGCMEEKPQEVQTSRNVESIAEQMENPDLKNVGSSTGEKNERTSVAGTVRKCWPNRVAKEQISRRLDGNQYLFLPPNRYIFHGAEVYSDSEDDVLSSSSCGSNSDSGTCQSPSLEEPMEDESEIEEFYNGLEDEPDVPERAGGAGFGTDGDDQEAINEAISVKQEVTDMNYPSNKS

Chain of Sir2Tm (Q9WYW0 whole entry): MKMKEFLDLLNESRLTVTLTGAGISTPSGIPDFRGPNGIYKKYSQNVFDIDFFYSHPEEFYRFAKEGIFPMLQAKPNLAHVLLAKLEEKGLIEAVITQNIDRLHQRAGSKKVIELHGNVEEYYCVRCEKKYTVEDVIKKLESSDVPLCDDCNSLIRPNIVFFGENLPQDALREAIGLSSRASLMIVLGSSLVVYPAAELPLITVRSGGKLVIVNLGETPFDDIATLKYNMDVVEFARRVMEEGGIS

## 6-biotin-17-NAD
sirtuins
  use as NAD alternate substrate by sirtuins: can be turned over by sirtuins as an NAD alternate substrate

## NNCCc1ccccc1 [phenethylhydrazine]
Monoamine oxidases
  monoamine oxidase inhibition: well-established inhibitor of monoamine oxidases

## K382KAc: corresponding natural acetylated substrate, p53 (372–389) peptide containing acetyl-lysine at 382 (KKGQSTSRHKK(Ac)LMFKTEG; UniProt P04637 372-389, looked up, fragment)
Sir2Tm; 0.3–0.15 μM Sir2Tm, 500 μM NAD, peptide 0–500 μM, 0–20 min, HPLC, at least duplicate
  deacetylation rate (apparent kcat): 0.18 ± 0.025 s⁻¹
Sir2Tm; steady-state kinetics, Sir2Tm, 0.5 mM NAD, p53 (372–389) peptides
  Km: 71.8 ± 24.5 µM
SIRT1
  deacetylation rate (apparent kcat): 0.205 ± 0.012 s⁻¹
